# This is a sample that favours compounds with a hit; in the whole collection about 1.5% have one here.
# EBI2 block: EBI2 receptor antagonists, beta-arrestin recruitment, primary screen, cell-based, luminescence, 7a,25-OHC stimulation, uHTS | 7a,25-OHC stimulated | inhibition, % at 5 µM | 360,000 compounds, 0.81% hits | AID 651636, 2012 | G-protein coupled receptor 183 (Homo sapiens), P32249; in the data active = inhibition above about 38%;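 note: enzyme fragment complementation signal reports receptor beta-arrestin coupling in cells; 0% = agonist plus DMSO wells and 100% = wells without agonist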
# APJ ag: agonists of human apelin receptor APJ, primary screen, CHO-K1 cells, PathHunter beta-arrestin, luminescence. 0% DMSO wells, 100% apelin. activation, % at 20 µM. 330,000 compounds, 0.11% hits. AID 2520, 2010;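 active = activation more than six SD over the plate average, tested at 20 µM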;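 note: 0% = DMSO alone and 100% = apelin-13 at 10 nM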
#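 Test system: CHO-K1 APJ beta-arrestin complementation cell line | Compound: Single test compound dose, 20 µM final, 1% DMSO | Incubation: Compound 90 min 25 °C, reagent 1 h | Measured by: beta-gal luminescence | Read-out basis: APJ–arrestin association signal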
# APJ antag: antagonists of human apelin receptor APJ, primary screen, CHO-K1 cells, beta-arrestin complementation, luminescence | P35414 | inhibition, % at 20 µM | 330,000 compounds, 0.32% hits;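 active = inhibition above about 40% at 20 µM, limit read from the data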;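 note: cells challenged with 10 nM apelin-13 agonist together with compound; plate controls were apelin-13 plus DMSO wells for no effect and DMSO wells lacking apelin-13 for full effect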
# CCR6 antagonist: CCR6 receptor antagonists, primary screen, cell-based, CHO-K1, luminescence, beta-arrestin, uHTS; C-C chemokine receptor type 6 (Homo sapiens), P51684; CHO-K1 CCR6 PathHunter beta-arrestin, CCL20-stimulated; inhibition, % at 20 µM; 340,000 compounds, 0.49% hits; AID 493098, 2011;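 active = compounds whose inhibition of the agonist-driven luminescence signal at 20 µM reaches about 50%, limit read from the data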;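 note: cells stimulated with CCL20 at 14 nM final; plate controls were DMSO with CCL20 for no effect and DMSO without agonist for full effect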
# Target sequence (P51684 whole entry, looked up): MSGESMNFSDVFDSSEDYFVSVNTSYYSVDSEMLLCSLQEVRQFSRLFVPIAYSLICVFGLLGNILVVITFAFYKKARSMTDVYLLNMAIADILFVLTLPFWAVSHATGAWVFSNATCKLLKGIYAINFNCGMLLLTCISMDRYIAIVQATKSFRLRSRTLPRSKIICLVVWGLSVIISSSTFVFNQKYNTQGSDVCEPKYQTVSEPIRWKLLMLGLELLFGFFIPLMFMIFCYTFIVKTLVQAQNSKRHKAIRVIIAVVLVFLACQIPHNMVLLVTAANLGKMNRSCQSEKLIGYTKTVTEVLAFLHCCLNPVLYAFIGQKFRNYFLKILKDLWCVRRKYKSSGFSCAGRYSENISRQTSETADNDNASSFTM
# CXCR6 inh: CXCR6 receptor inhibitors, primary screen, cell-based, beta-arrestin, luminescence, CHO-K1 PathHunter, 1536-well. 360,000 compounds, 0.36% hits. C-X-C chemokine receptor type 6 (Homo sapiens), O00574. inhibition, % at 20 µM; in the data active = inhibition above about 34%, passing the limit was not always enough;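 note: antagonist mode with CXCL16 agonist at 10 nM final; 0% = 10 nM CXCL16 with DMSO and 100% = unstimulated wells without agonist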
# * marks the source's active call; other numbers are inactive results; x = no result shown.
SMILES,EBI2 block,APJ ag,APJ antag,CCR6 antagonist,CXCR6 inh
COc1ccc(NC(=O)C(=S)N2CCCC2)cc1,-6,-2,5,-2,7
CCOC(=O)C1CCN(C(=O)COc2ccc(Br)cc2C)CC1,32,-1,-2,0,2
CC(=NNc1nc2ccccc2s1)c1ncccn1,57*,x,x,40,54*
O=C(NCc1ccco1)/C(=C/c1ccc(C(F)(F)F)cc1)c1nc2ccccc2[nH]1,-3,-3,16,1,-2
Cc1ccc2[nH]c(C(=O)N3CCCC(Nc4ccc(F)cc4)C3)cc2c1 (stereo not given),24,-3,-5,7,-8
C=C1C(=O)OC2CC1C(OC(C)=O)CC(C)=CCCC(C)=CCCC2(C)O (stereo not given),51*,x,x,x,-5
CCOC(=O)c1nnc2cc(-c3ccccc3)nn2c1C,0,-4,8,-6,2
CN(C)c1ccc(-c2ccnc3c2CC(C)(C(=O)NCc2ccc(F)c(F)c2)O3)cc1 (stereo not given),13,x,x,x,4
Cc1ccc(NC2=C(Cl)C(=O)c3ccccc3C2=O)cc1,30,x,x,46,7
COC(=O)c1ccc(-c2nn(C)c(=O)c3ccccc23)cc1,-2,-3,-53,8,1
c1cc2c(cc1C1CCCCC1)c1c3n2CCCNC3CCC1 (stereo not given),-17,0,-4,71*,4
COC(=O)[C@@H]1[C@@H](C#N)C2(c3ccccc3-c3ccccc32)N(c2ccc(Cl)cc2)N1C#N,17,1,7,47,52*
Cc1ccc(CNc2oc(COc3ccccc3Cl)nc2C#N)cc1,47*,2,-10,5,6
COc1ccc(OC(=O)N2C/C(=C/c3ccccc3)C(=O)/C(=C\c3ccccc3)C2)cc1,56*,x,x,29,13
N#C/C(N=Nc1ccccc1O)=N\Nc1ccccc1O,-21,-1,3,71*,13
CC(C)(C)C1C=C(Sc2ccccc2)C(=O)O1 (stereo not given),-6,0,-2,14,2
O=C(NCc1cccnc1)/C(=C/c1ccc(-c2ccc(Cl)cc2)o1)S(=O)(=O)c1ccccc1,54*,-2,36,49,26
O=C(Cn1ccc2ccccc2c1=O)Nc1ccc2c(c1)OCO2,-8,-5,-5,69*,-6
FC(F)(F)c1cccc(Oc2nc(-c3ccccc3)nnc2C(F)(F)F)c1,-5,-4,17,35,3
COc1ccc(NC(=O)Nc2ccc3c(c2)C(=O)N([C@@H](C)CO)C[C@@H](C)[C@@H](CN(C)CC2CCCCC2)O3)cc1,3,-2,17,8,14
C[C@@H]1CN([C@@H](C)CO)C(=O)CCCn2nncc2CO[C@H]1CN(C)C(=O)Nc1ccc(F)cc1,3,x,x,x,11
CN(C)CCC(=O)N1C/C(=C/c2ccccc2)C(=O)/C(=C\c2ccccc2)C1,39,x,x,78*,66*
COc1ccc(OC)c(NC(=O)Nc2ccc3c(c2)OCO3)c1,-2,-2,0,12,-11
Oc1ccc(CN2CCc3ccccc3C2)c2cccnc12,67*,-6,21,44,27
Cc1cccc(C)c1NC(=O)C1(C)CSCC(=O)N1CCOc1ccccc1 (stereo not given),-6,x,x,x,x
SMILES,EBI2 block,APJ ag,APJ antag,CCR6 antagonist,CXCR6 inh
CCCCc1ccc(S(=O)(=O)NC(=O)C2(C)CCN2C(=O)Cc2ccccc2)cc1 (stereo not given),-1,x,x,x,-2
Cc1ccc(Cl)c2c1=NC(=O)C=2c1[nH]c(=S)[nH]c1O,-6,-8,41*,45,17
O=C(N/N=C/c1cc([N+](=O)[O-])cc([N+](=O)[O-])c1O)C(O)(c1ccccc1)c1ccccc1,7,-5,24,32,39*
COC(=O)c1cc(=O)n(CCc2ccccc2F)c(=Nc2ccc(F)c(Cl)c2)s1,69*,5,12,17,0
Cc1cc(C)c(S(=O)(=O)/N=C2/C=C(Sc3ncn[nH]3)C(=O)c3ccccc32)cc1C,11,x,x,79*,46*
COc1cc(/C=N/NC(=S)NC2CC3CC2C2C=CCC32)ccc1O (stereo not given),45*,5,5,6,14
FC(F)(F)c1cnc(NNC(=S)Nc2ccccc2Cl)c(Cl)c1,17,1,37,85*,82*
CC(=O)c1ccc(N2CCN(S(=O)(=O)c3ccc4c(c3)C(Cl)(Cl)C(=O)N4)CC2)cc1,-5,x,x,x,2
O=C(N/N=C/c1cc(Cl)ccc1O)c1ccc(Br)cc1,48*,x,x,12,2
CC(C)(C)c1ccc2cccc(F)c2n1,-1,x,x,x,-8
O=C(COC(=O)c1ccccc1F)NC(=O)NC1CCCC1,6,2,0,20,4
CC(C)(C)C(=O)c1c(N)[nH]c(C(=O)c2ccccc2)c1-c1ccc(Br)cc1,-8,x,x,x,0
CC1(C(=O)Nc2ccc(F)cc2F)CCN1C(=O)Cc1ccccc1 (stereo not given),3,x,x,x,4
CC(C)(C)c1ccc(C(=O)NNC(=S)NC(=O)c2cccnc2)cc1,-13,-5,22,27,28
CCOc1cc(CNCc2ccncc2)cc(Br)c1OCc1ccc(F)cc1,59*,2,9,8,-1
CCCS(=O)c1nc(C)cc(C)c1S(C)(=O)=O (stereo not given),8,-1,13,10,9
O=C1CCSC2=C1SCc1sccc12,-6,x,x,x,-16
O=C(OCn1ncc(Cl)c(Cl)c1=O)c1ccccc1Cl,51*,x,x,22,31
CCC(=O)NC1=C(Cl)C(=O)C(NC(=O)CC)=C(Cl)C1=O,-16,6,-26,x,84*
N#Cc1ccc(Nc2nc(-c3ccc(O)cc3O)cs2)cc1C(F)(F)F,56*,6,3,4,-23
COc1cccc(-n2nnnc2SCC(=O)Nc2ccc(OC)cc2OC)c1,3,-1,-9,4,-7
CN1CCN(C(=O)c2cc3ccccc3[nH]2)CC1,13,-1,21,5,-10
CCCOc1ccc(C(=O)NNC(=S)NC(=O)c2ccco2)cc1,-5,-3,9,70*,37

# Screening results as filed in PubChem BioAssay.
